Here are results for six compounds from ChEMBL document CHEMBL1149903, “Synthesis and biological evaluation of thiobenzanilides as anticancer agents” (Bioorg Med Chem, 2008).

The source made the active and inactive calls. The calls are words filed in the database; no cut-off is given here.

Data set [1] relates to A-375. Description: Cytotoxicity against human A375 cells at 10 uM by MTS assay. It counts as functional. The following applies: read-out: Survival. Summed up:
(§1)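 MTS proliferation assay. Cells were seeded at 2500 cells/well and incubated overnight, then exposed to compound at 10 µM for 24 h. MTS tetrazolium premixed with phenazine ethosulfate was then added and incubated 1–2 h at 37 °C. Absorbance was read at 490 nm against a 690 nm reference. Value reported is survival as % of control.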
On the technique in general: Tetrazolium assays rely on reduction of a dye to a coloured formazan, in cell work by metabolically active cells.

The next data set relates to K562. The data set can be described thus: Cytotoxicity against human K562 cells at 10 uM by MTS assay. The data set is classed as functional. The following applies: read-out: Survival. Summed up: as §1
Data set [2] can be described thus: Cytotoxicity against human 293T cells at 10 uM by MTS assay. It counts as cell-based, HEK-293T. To be noted: read-out: Survival. Summed up: as §1
Data set [3] concerns A-375. The data set can be described thus: Cell cycle arrest in human A375 cells assessed as accumulation at G1 phase at 10 uM after 24 hrs by flow cytometry. The data set is classed as functional. Summed up: (§2)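 A375 cells exposed 24 h to 10 µM agent, DMSO control. Harvested by trypsinization, washed in PBS, fixed in ice-cold 70% ethanol 30 min. RNase A 1 mg/mL (with trisodium citrate) at 37 °C 30 min. Stained with PI/citrate/Triton X-100 DNA solution 30 min at room temperature in the dark. DNA content of 10,000 events read by flow cytometry; phase percentages calculated.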
A general note: A flow cytometer gives signals particle by particle.

Data set [4] concerns A-375. Description: Cell cycle arrest in human A375 cells assessed as accumulation at S phase at 10 uM after 24 hrs by flow cytometry. It counts as functional. Summed up:
as §2

The subject of data set [5] is A-375. The data set can be described thus: Cell cycle arrest in human A375 cells assessed as accumulation at G2/M phase at 10 uM after 24 hrs by flow cytometry. The data set is classed as functional. Summed up:
as §2

The test system of data set [6] is A-375. The data set can be described thus: Induction of apoptosis in human A375 cells assessed as disruption of mitochondrial membrane potential at 10 uM after 24 hrs of labeling with rhodamine 123-dye by flow cytometry. The data set is classed as functional, cell-based. Summed up: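 Exponentially growing A375 cells treated 24 h at 10 µM, then trypsinized and pelleted. Resuspended in rhodamine 123 (10 µg/mL) for 30 min at room temperature, washed twice in PBS and read at once by flow cytometry (FL-1, 530/30 nm band pass).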

In data set [7] the test system is A-375. Description: Effect on intracellular ATP content in human A375 cells at 10 uM after 24 hrs by firefly luciferase luminescence relative to control. It counts as functional. Summed up:
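Intracellular ATP measured by firefly luciferin–luciferase bioluminescence (ATPlite kit). A375 cells treated 24 h with 10 µM agent, then lysed; debris removed by centrifugation and supernatant assayed. Relative ATP expressed as percentage of the 0 µM level.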

For data set [8], the system named is A-375. The data set can be described thus: Induction of apoptosis in human A375 cells assessed as annexin V-FITC cells at 10 uM after 24 hrs by annexin V-FITC and PI staining. The data set is classed as functional. Summed up: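 After 24 h at 10 µM, 10⁶ A375 cells per sample were stained with annexin V-FITC and PI at the same time and analysed by flow cytometry. Annexin V⁺/PI⁻ cells were scored as early apoptotic and annexin V⁺/PI⁺ cells as necrotic.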

Data set [9] deals with A-375. The data set can be described thus: Induction of apoptosis in human A375 cells assessed as caspase 3 activation at 10 uM after 24 hrs by Western blot analysis relative to control. The data set is classed as functional, cell-based. Summed up: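 Lysates of A375 cells exposed 24 h to 10 µM agent; 40 µg protein per lane run on 10% SDS-PAGE and transferred to PVDF. Blocked in 5% skim milk in PBS-T, then probed with rabbit polyclonal anti-caspase-3 (p20 active form), with actin as loading control. HRP secondary and chemiluminescence detection; band amounts quantified by densitometry.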
In general terms: Immunoblotting shows a protein as a band on a membrane.

In data set [10] the test system is A-375. The data set can be described thus: Induction of apoptosis in human A375 cells assessed as increase in intracellular H2O2 release at 10 uM after 4 hrs.
Data set [11] concerns A-375. Description: Induction of apoptosis in human A375 cells assessed as increase in intracellular H2O2 release at 10 uM after 4 hrs in presence of catalase.

Consider `O=C(Nc1ccc(Br)cc1)c1ccc([N+](=O)[O-])cc1`, for which the figures for the viability at 10 µM (in the data set with A-375 [1]; in the data set with K562; in [2]) were 81.1%, 89.1% and 86.9%, respectively.

Consider `O=C(Nc1ccc(C(F)(F)F)cc1)c1ccc([N+](=O)[O-])cc1`, for which the viability at 10 µM was determined as 87.2% in the data set with A-375 [1], 81.3% in the data set on K562 and 87.7% in data set [2].

With `O=[N+]([O-])c1ccc(C(=S)Nc2ccc(C(F)(F)F)cc2)cc1`, the values for the viability at 10 µM (in the data set on A-375 [1]; in the data set on K562; in data set [2]) were 36.2%, 41.4% and 41.2%, respectively. The Activity was found to be 55.4% in the data set with A-375 [3]; 17.1% with A-375 [4]; 27.6% in the data set with A-375 [5]; 63.1% in the data set with A-375 [7]; 33% in the data set with A-375 [8]. The outcome in the data set with A-375 [6], in the data set with A-375 [9] and in the data set on A-375 [10] was Active. Besides, the outcome with A-375 [11] was inactive.

On to `O=[N+]([O-])c1ccc(C(=S)Nc2ccc(Br)cc2)cc1`, for which the viability at 10 µM turned out to be 43% in the data set with A-375 [1], 42.9% with K562 and 48.4% in [2]. Further, the Activity with A-375 [3] was 58.4%; in the data set with A-375 [4], 12.7%; in the data set with A-375 [5], 29%; in the data set with A-375 [7], 66.1%; in the data set with A-375 [8], 7.5%. Besides, the outcome in the data set with A-375 [6], with A-375 [9] and in the data set with A-375 [10] was Active. Also, the outcome in the data set with A-375 [11] was inactive.

As to `O=[N+]([O-])c1ccc(NC(=S)c2ccc([N+](=O)[O-])cc2)cc1`, the viability at 10 µM was found to be 39.1% in the data set on A-375 [1], 47.9% with K562 and 44% in data set [2]. Further, the Activity came out at 59.9% in the data set with A-375 [3]; 11.3% in the data set on A-375 [4]; 28.9% in the data set with A-375 [5]; 83.6% in the data set on A-375 [7]; 16.3% with A-375 [8]. The result with A-375 [6], in the data set on A-375 [9] and in the data set with A-375 [10] was Active. The outcome in the data set on A-375 [11] was inactive.

For `O=C(Nc1ccc([N+](=O)[O-])cc1)c1ccc([N+](=O)[O-])cc1`, the values for the viability at 10 µM (in the data set with A-375 [1]; with K562; in [2]) were 70.5%, 71.3% and 85.2%, respectively.
